Source: ChEMBL document CHEMBL1148671, “Synthesis and antibacterial activity of C12 des-methyl ketolides” (2006)
≈ marks a conversion by molar mass, not a printed value.

What was measured:
Assay type in all cases: functional
Streptococcus pneumoniae [1] = experiment: Antibacterial activity against erythromycin-resistant Streptococcus pneumoniae mef 5654 by broth microdilution method
Streptococcus pneumoniae [2] = experiment: Antibacterial activity against erythromycin-resistant Streptococcus pneumoniae mef S 3427 by broth microdilution method
Haemophilus influenzae [3] = experiment: Antibacterial activity against Haemophilus influenzae 49247 by broth microdilution method
In short: (§1)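 In vitro activity was read as the minimum inhibitory concentration (MIC) by broth microdilution and reported in μg/mL. The S. pneumoniae panel included erythromycin-resistant strains carrying mef or erm genes. Telithromycin and clarithromycin were run as comparators in every assay.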

Haemophilus influenzae [4] = experiment: Antibacterial activity against Haemophilus influenzae 2762 by broth microdilution method; in short: as §1
Enterococcus faecalis [5] = experiment: Antibacterial activity against Enterococcus faecalis 29212 by broth microdilution method; in short: as §1
Enterococcus faecalis [6] = experiment: Antibacterial activity against Enterococcus faecalis bc11148-2 by broth microdilution method; in short: as §1
Streptococcus pyogenes = experiment: Antibacterial activity against Streptococcus pyogenes 8668 by broth microdilution method; in short: as §1
Streptococcus pneumoniae [7] = experiment: Antibacterial activity against Streptococcus pneumoniae 49619 by broth microdilution method; in short: as §1
Staphylococcus aureus [8] = experiment: Antibacterial activity against Staphylococcus aureus 29213 by broth microdilution method; conditions: ATCC29213; in short: as §1
Staphylococcus aureus [9] = experiment: Antibacterial activity against Staphylococcus aureus 33591 by broth microdilution method; in short: as §1
[10] = system: Staphylococcus epidermidis; experiment: Antibacterial activity against Staphylococcus epidermidis 14990 by broth microdilution method; in short: as §1
[11] = system: Staphylococcus epidermidis; experiment: Antibacterial activity against Staphylococcus epidermidis f50654 by broth microdilution method; in short: as §1
Streptococcus pneumoniae [12] = experiment: Antibacterial activity against Streptococcus pneumoniae 297-749 by broth microdilution method; in short: as §1
Streptococcus pneumoniae [13] = experiment: Antibacterial activity against Streptococcus pneumoniae 280-962 by broth microdilution method; in short: as §1
Streptococcus pneumoniae [14] = experiment: Antibacterial activity against erythromycin-resistant Streptococcus pneumoniae erm 6849 by broth microdilution method

| SMILES | MIC (Streptococcus pneumoniae [1]) [µg/mL] | MIC (Streptococcus pneumoniae [2]) [µg/mL] | MIC (Haemophilus influenzae [3]) [µg/mL] | MIC (Haemophilus influenzae [4]) [µg/mL] | MIC (Enterococcus faecalis [5]) [µg/mL] | MIC (Enterococcus faecalis [6]) [µg/mL] | MIC (Streptococcus pyogenes) [µg/mL] | MIC (Streptococcus pneumoniae [7]) [µg/mL] | MIC (Staphylococcus aureus [8]) [µg/mL] | MIC (Staphylococcus aureus [9]) [µg/mL] | MIC [10] [µg/mL] | MIC [11] [µg/mL] | MIC (Streptococcus pneumoniae [12]) [µg/mL] | MIC (Streptococcus pneumoniae [13]) [µg/mL] | MIC (Streptococcus pneumoniae [14]) [µg/mL] |
| --- | --- | --- | --- | --- | --- | --- | --- | --- | --- | --- | --- | --- | --- | --- | --- |
| CC[C@H]1OC(=O)[C@H](C)C(=O)[C@H](C)[C@@H](O[C@@H]2O[C@H](C)C[C@H](N(C)C)[C@H]2O)[C@](C)(OC)C[C@@H](C)C(=O)[C@H](C)[C@H]2N(CCCCn3cnc(-c4cccnc4)c3)C(=O)O[C@]12C [TELITHROMYCIN] | 0.4 (≈ 0.493 µM) | – | – | – | – | – | – | – | – | – | – | – | – | – | – |
| CC[C@H]1OC(=O)[C@H](C)C(=O)[C@H](C)[C@@H](O[C@@H]2O[C@H](C)C[C@H](N(C)C)[C@H]2O)[C@](C)(OC)C[C@@H](C)C(=O)[C@H](C)[C@@H]2[C@@H]1OC(=O)N2CCCCn1cnc(-c2ccc(C)nc2)c1 | 1.56 (≈ 1.92 µM) | 0.4 (≈ 0.493 µM) | 3.13 (≈ 3.85 µM) | 1.56 (≈ 1.92 µM) | 0.1 (≈ 0.123 µM) | 3.13 (≈ 3.85 µM) | ≤ 0.05 | ≤ 0.05 | 0.2 (≈ 0.246 µM) | > 50 | 0.2 (≈ 0.246 µM) | 0.2 (≈ 0.246 µM) | ≤ 0.05 | ≤ 0.05 | 50 (≈ 61.6 µM) |
| CC[C@H]1OC(=O)[C@H](C)C(=O)[C@H](C)[C@@H](O[C@@H]2O[C@H](C)C[C@H](N(C)C)[C@H]2O)[C@](C)(OC)C[C@@H](C)C(=O)[C@H](C)[C@@H]2[C@@H]1OC(=O)N2CCCCn1ccc2c(N)cccc21 | 0.78 (≈ 0.994 µM) | – | 3.13 (≈ 3.99 µM) | 1.56 (≈ 1.99 µM) | ≤ 0.05 | 6.25 (≈ 7.96 µM) | ≤ 0.05 | 0.1 (≈ 0.127 µM) | 0.2 (≈ 0.255 µM) | > 50 | 0.4 (≈ 0.51 µM) | 0.78 (≈ 0.994 µM) | ≤ 0.05 | ≤ 0.05 | 25 (≈ 31.8 µM) |
| CC[C@H]1OC(=O)[C@H](C)C(=O)[C@H](C)[C@@H](O[C@@H]2O[C@H](C)C[C@H](N(C)C)[C@H]2O)[C@](C)(OC)C[C@@H](C)C(=O)[C@H](C)[C@@H]2[C@@H]1OC(=O)N2CCCCn1cnc2ncccc21 | 3.13 (≈ 4.05 µM) | 0.4 (≈ 0.518 µM) | 3.13 (≈ 4.05 µM) | – | 0.1 (≈ 0.13 µM) | > 50 | ≤ 0.05 | ≤ 0.05 | 0.4 (≈ 0.518 µM) | > 50 | 0.4 (≈ 0.518 µM) | 0.4 (≈ 0.518 µM) | ≤ 0.05 | ≤ 0.05 | 0.78 (≈ 1.01 µM) |
| CC[C@H]1OC(=O)[C@H](C)C(=O)[C@H](C)[C@@H](O[C@@H]2O[C@H](C)C[C@H](N(C)C)[C@H]2O)[C@](C)(OC)C[C@@H](C)C(=O)[C@H](C)[C@@H]2[C@@H]1OC(=O)N2CCCCc1ncc(-c2cccc(N)c2)s1 | 0.78 (≈ 0.941 µM) | – | 6.25 (≈ 7.54 µM) | 1.56 (≈ 1.88 µM) | 0.2 (≈ 0.241 µM) | 3.13 (≈ 3.78 µM) | ≤ 0.05 | ≤ 0.05 | 0.4 (≈ 0.482 µM) | > 50 | 0.4 (≈ 0.482 µM) | 0.2 (≈ 0.241 µM) | ≤ 0.05 | ≤ 0.05 | 50 (≈ 60.3 µM) |
| CC[C@H]1OC(=O)[C@H](C)C(=O)[C@H](C)[C@@H](O[C@@H]2O[C@H](C)C[C@H](N(C)C)[C@H]2O)[C@](C)(OC)C[C@@H](C)C(=O)[C@H](C)[C@@H]2[C@@H]1OC(=O)N2CCCCc1ccnc2ccccc12 | 0.1 (≈ 0.128 µM) | – | 1.56 (≈ 1.99 µM) | – | ≤ 0.05 | > 50 | ≤ 0.05 | ≤ 0.05 | 0.1 (≈ 0.128 µM) | > 50 | 0.1 (≈ 0.128 µM) | 0.1 (≈ 0.128 µM) | ≤ 0.05 | ≤ 0.05 | 6.25 (≈ 7.99 µM) |
| CC[C@H]1OC(=O)[C@H](C)C(=O)[C@H](C)[C@@H](O[C@@H]2O[C@H](C)C[C@H](N(C)C)[C@H]2O)[C@](C)(OC)C[C@@H](C)C(=O)[C@H](C)[C@@H]2[C@@H]1OC(=O)N2CCCCc1ccc(-c2cncnc2)s1 | 0.4 (≈ 0.491 µM) | – | 12.5 (≈ 15.3 µM) | 3.13 (≈ 3.84 µM) | ≤ 0.05 | > 50 | ≤ 0.05 | ≤ 0.05 | 0.2 (≈ 0.245 µM) | > 50 | 0.2 (≈ 0.245 µM) | 0.2 (≈ 0.245 µM) | ≤ 0.05 | ≤ 0.05 | > 50 |
| CC[C@H]1OC(=O)[C@H](C)C(=O)[C@H](C)[C@@H](O[C@@H]2O[C@H](C)C[C@H](N(C)C)[C@H]2O)[C@](C)(OC)C[C@@H](C)C(=O)[C@H](C)[C@@H]2[C@@H]1OC(=O)N2CCCCn1cnc2cccnc21 | 0.78 (≈ 1.01 µM) | – | 3.13 (≈ 4.05 µM) | – | ≤ 0.05 | 50 (≈ 64.8 µM) | ≤ 0.05 | ≤ 0.05 | 0.2 (≈ 0.259 µM) | > 50 | 0.2 (≈ 0.259 µM) | 0.4 (≈ 0.518 µM) | ≤ 0.05 | ≤ 0.05 | 0.78 (≈ 1.01 µM) |
